Measurements gathered from unrelated publications.
Protocols differ between the studies behind these lines.
Target: LIM domain kinase 2 (LIMK2, Homo sapiens, UniProt P53671)

SMILES | observed | mode | method | concentration | measurement | value
CC(C)(C)c1nc2c(s1)c1nc(N)ncc1c1ccc(NS(=O)(=O)c3c(F)cccc3F)c(F)c12 | enzyme activity | inhibitor | radiometric | 1 µM | remaining activity | 92%
O=C(NCc1ncc(C(F)(F)F)cc1Cl)c1ccc2c(c1)C1(CCS(=O)(=O)CC1)[C@@H](C1CC1)N2S(=O)(=O)c1ccc(F)cc1 | cell-free assay | – | competition with immobilised ligand | 1 µM | remaining binding | 94%
CN1CC(Oc2cnc(C#N)cc2-c2ccn3nc(NC(=O)C4CC4)cc3c2)C1 | enzyme activity | inhibitor | – | 1 µM | inhibition | 5%
Cc1ccc(C(=O)Nc2ccc(CN3CCN(C)CC3)c(C(F)(F)F)c2)cc1C#Cc1cnc2cccnn12 | enzyme activity | inhibitor | – | 23.5 nM | remaining activity | 100%
CCOc1cc(-c2nncn2C)ccc1Nc1ncc2cc(C)nc(NCC(C)(C)C)c2n1 | cell-free assay | – | TR-FRET | 1 µM | inhibition | ≤ 15%
Cc1sc(C(=O)NC2COC2)cc1-n1cc(NC(=O)Nc2c(F)cccc2Cl)cn1 | enzyme activity | inhibitor | – | 10 µM | remaining activity | 113%
CC(C)(C)c1nc(-c2cccc(NS(=O)(=O)c3c(F)cccc3F)c2F)c(-c2ccnc(N)n2)s1 | enzyme activity | inhibitor | radiometric | 1 µM | remaining activity | 87%
O=C(N[C@H]1CCCCC/C=C\C2C[C@@]2(C(=O)O)NC(=O)[C@@H]2C[C@@H](Oc3ccncc3)CN2C1=O)OC1CCCC1 (stereo partly drawn) | binding | – | competition with immobilised ligand | 1 µM | remaining binding | 93%
COc1cc(Cl)c(C(=O)N[C@@H](CN[C@H]2CC[C@@H](N)CC2)Cc2ccc(C#N)cc2)cc1-c1ccc(CN[C@H](C)c2ccc(C)cc2)o1 | enzyme activity | inhibitor | – | 1 µM | remaining activity | 101%
c1cnn2ncc(-c3ccnc(N4CCC45COC5)n3)c2c1 | binding | – | – | 1 µM | remaining binding | 82%
O=C(Nc1cnn(-c2csc(C(=O)NC3COC3)c2)c1)Nc1ccccc1Cl | enzyme activity | inhibitor | – | 5 µM | remaining activity | 96.8%
Nc1ncnc2occ(-c3ccc(NC(=O)Nc4cc(C(F)(F)F)ccc4F)cc3)c12 | cell-free assay | inhibitor | – | 20 µM | remaining signal | 8.8%
